Data taken from publication PMC7935732 (Targeted Oncology, 2021).

Tested on: Chinese patients with advanced and/or metastatic cancers
Test: Safety and tolerability
Type: in vivo, human
Procedure, shortened: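 Safety set: all patients with ≥ 1 dose. Patient-reported AEs were collected during treatment; chemistry, hematology and urinalysis were done at protocol time points. Laboratory and non-laboratory AEs were graded by CTCAE v4.0 and summarized by cohort.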

## CCN1CCN(Cc2ccc(Nc3ncc(F)c(-c4cc(F)c5nc(C)n(C(C)C)c5c4)n3)nc2)CC1 [abemaciclib]
150 mg cohort
  Grade 5 TEAE of respiratory failure: ^aOne patient reported Grade 5 TEAE of respiratory failure in 150 mg cohort
  Patients who discontinued study treatment due to leukopenia: 1 patient
  Patients with dose reduction from 150 to 100 mg during Cycle 1: 5 patients
150 mg every 12 h (n = 12)
  Alanine aminotransferase increased, TEAE any grade: 5 (41.7) n (%)
  Anemia, TEAE any grade: 7 (58.3) n (%)
  Bilirubin increased, TEAE any grade: 4 (33.3) n (%)
  Blood creatinine increased, TEAE any grade: 6 (50.0) n (%)
  Cough, TEAE any grade: 4 (33.3) n (%)
  Decreased appetite, TEAE any grade: 9 (75.0) n (%)
  Diarrhea, TEAE any grade: 9 (75.0) n (%)
  Leukopenia (white blood cell count decreased), TEAE any grade: 9 (75.0) n (%)
  Localized edema, TEAE any grade: 3 (25.0) n (%)
  Malaise, TEAE any grade: 7 (58.3) n (%)
  Nausea, TEAE any grade: 3 (25.0) n (%)
  Neutropenia (neutrophil count decreased), TEAE any grade: 10 (83.3) n (%)
  Patients with ≥ 1 TEAE (any grade): 12 (100.0) n (%)
  Thrombocytopenia (platelet count decreased), TEAE any grade: 6 (50.0) n (%)
  Vomiting, TEAE any grade: 4 (33.3) n (%)
200 mg cohort
  Patients reporting SAE of pulmonary embolism: 3 patients
  Patients reporting SAE of urinary tract infection: 1 patient
  Patients with dose reduction from 200 to 150 mg during Cycle 1: 2 patients
200 mg every 12 h (n = 13)
  Alanine aminotransferase increased, TEAE any grade: 2 (15.4) n (%)
  Anemia, TEAE any grade: 5 (38.5) n (%)
  Bilirubin increased, TEAE any grade: 1 (7.7) n (%)
  Blood creatinine increased, TEAE any grade: 8 (61.5) n (%)
  Cough, TEAE any grade: 4 (30.8) n (%)
  Decreased appetite, TEAE any grade: 6 (46.2) n (%)
  Diarrhea, TEAE any grade: 11 (84.6) n (%)
  Leukopenia (white blood cell count decreased), TEAE any grade: 7 (53.8) n (%)
  Localized edema, TEAE any grade: 2 (15.4) n (%)
  Malaise, TEAE any grade: 6 (46.2) n (%)
  Nausea, TEAE any grade: 6 (46.2) n (%)
  Neutropenia (neutrophil count decreased), TEAE any grade: 9 (69.2) n (%)
  Patients with ≥ 1 TEAE (any grade): 13 (100.0) n (%)
  Thrombocytopenia (platelet count decreased), TEAE any grade: 5 (38.5) n (%)
  Vomiting, TEAE any grade: 4 (30.8) n (%)
Grade 3, 150 mg (n = 12)
  Anemia TEAE: 2 (16.7) n (%)
  Blood bilirubin increased TEAE: 1 (8.3) n (%)
  Diarrhea TEAE: 1 (8.3) n (%)
  Embolism TEAE: 1 (8.3) n (%)
  Hyponatraemia TEAE: 2 (16.7) n (%)
  Leukopenia (white blood cell count decreased) TEAE: 0 n (%)
  Lung infection TEAE: 1 (8.3) n (%)
  Malaise TEAE: 1 (8.3) n (%)
  Muscular weakness TEAE: 1 (8.3) n (%)
  Neutropenia (neutrophil count decreased) TEAE: 5 (41.7) n (%)
  Patients with ≥ 1 TEAE of Grade ≥ 3: 8 (66.7) n (%)
  Thrombocytopenia (platelet count decreased) TEAE: 3 (25.0) n (%)
  Vomiting TEAE: 0 n (%)
Grade 3, 200 mg (n = 13)
  Anemia TEAE: 0 n (%)
  Blood bilirubin increased TEAE: 0 n (%)
  Diarrhea TEAE: 3 (23.1) n (%)
  Embolism TEAE: 0 n (%)
  Hyponatraemia TEAE: 0 n (%)
  Leukopenia (white blood cell count decreased) TEAE: 3 (23.1) n (%)
  Lung infection TEAE: 0 n (%)
  Malaise TEAE: 0 n (%)
  Muscular weakness TEAE: 0 n (%)
  Neutropenia (neutrophil count decreased) TEAE: 3 (23.1) n (%)
  Patients with ≥ 1 TEAE of Grade ≥ 3: 6 (46.2) n (%)
  Thrombocytopenia (platelet count decreased) TEAE: 2 (15.4) n (%)
  Vomiting TEAE: 0 n (%)
Grade 3, Total (n = 25)
  Anemia TEAE: 2 (8.0) n (%)
  Blood bilirubin increased TEAE: 1 (4.0) n (%)
  Diarrhea TEAE: 4 (16.0) n (%)
  Hyponatraemia TEAE: 2 (8.0) n (%)
  Leukopenia (white blood cell count decreased) TEAE: 3 (12.0) n (%)
  Lung infection TEAE: 1 (4.0) n (%)
  Malaise TEAE: 1 (4.0) n (%)
  Muscular weakness TEAE: 1 (4.0) n (%)
  Neutropenia (neutrophil count decreased) TEAE: 8 (32.0) n (%)
  Patients with ≥ 1 TEAE of Grade ≥ 3: 14 (56.0) n (%)
  Thrombocytopenia (platelet count decreased) TEAE: 5 (20.0) n (%)
  Vomiting TEAE: 0 n (%)
Grade 4, 150 mg (n = 12)
  Anemia TEAE: 0 n (%)
  Blood bilirubin increased TEAE: 0 n (%)
  Diarrhea TEAE: 0 n (%)
  Embolism TEAE: 0 n (%)
  Hyponatraemia TEAE: 0 n (%)
  Leukopenia (white blood cell count decreased) TEAE: 0 n (%)
  Lung infection TEAE: 0 n (%)
  Malaise TEAE: 0 n (%)
  Muscular weakness TEAE: 0 n (%)
  Neutropenia (neutrophil count decreased) TEAE: 0 n (%)
  Patients with ≥ 1 TEAE of Grade ≥ 3: 1 (8.3) n (%)
  Thrombocytopenia (platelet count decreased) TEAE: 1 (8.3) n (%)
  Vomiting TEAE: 1 (8.3) n (%)
Grade 4, 200 mg (n = 13)
  Anemia TEAE: 0 n (%)
  Blood bilirubin increased TEAE: 0 n (%)
  Diarrhea TEAE: 0 n (%)
  Embolism TEAE: 3 (23.1) n (%)
  Hyponatraemia TEAE: 0 n (%)
  Leukopenia (white blood cell count decreased) TEAE: 0 n (%)
  Lung infection TEAE: 0 n (%)
  Malaise TEAE: 0 n (%)
  Muscular weakness TEAE: 0 n (%)
  Neutropenia (neutrophil count decreased) TEAE: 0 n (%)
  Patients with ≥ 1 TEAE of Grade ≥ 3: 3 (23.1) n (%)
  Thrombocytopenia (platelet count decreased) TEAE: 0 n (%)
  Vomiting TEAE: 0 n (%)
Grade 4, Total (n = 25)
  Anemia TEAE: 0 n (%)
  Blood bilirubin increased TEAE: 0 n (%)
  Diarrhea TEAE: 0 n (%)
  Hyponatraemia TEAE: 0 n (%)
  Leukopenia (white blood cell count decreased) TEAE: 0 n (%)
  Lung infection TEAE: 0 n (%)
  Malaise TEAE: 0 n (%)
  Muscular weakness TEAE: 0 n (%)
  Neutropenia (neutrophil count decreased) TEAE: 0 n (%)
  Patients with ≥ 1 TEAE of Grade ≥ 3: 4 (16.0) n (%)
  Thrombocytopenia (platelet count decreased) TEAE: 1 (4.0) n (%)
  Vomiting TEAE: 1 (4.0) n (%)
Total (n = 25)
  Alanine aminotransferase increased, TEAE any grade: 7 (28.0) n (%)
  Anemia, TEAE any grade: 12 (48.0) n (%)
  Bilirubin increased, TEAE any grade: 5 (20.0) n (%)
  Blood creatinine increased, TEAE any grade: 14 (56.0) n (%)
  Cough, TEAE any grade: 8 (32.0) n (%)
  Decreased appetite, TEAE any grade: 15 (60.0) n (%)
  Diarrhea, TEAE any grade: 20 (80.0) n (%)
  Leukopenia (white blood cell count decreased), TEAE any grade: 16 (64.0) n (%)
  Localized edema, TEAE any grade: 5 (20.0) n (%)
  Malaise, TEAE any grade: 13 (52.0) n (%)
  Nausea, TEAE any grade: 9 (36.0) n (%)
  Neutropenia (neutrophil count decreased), TEAE any grade: 19 (76.0) n (%)
  Patients with ≥ 1 TEAE (any grade): 25 (100.0) n (%)
  Thrombocytopenia (platelet count decreased), TEAE any grade: 11 (44.0) n (%)
  Vomiting, TEAE any grade: 8 (32.0) n (%)
All treated patients
  Discontinuation of study treatment due to diarrhea or neutropenia: No patient discontinued
  ECG data or vital signs findings: No clinically meaningful findings
  Febrile neutropenia: No febrile neutropenia was reported
All treated patients (n = 25)
  Diarrhea Grade 4 or 5: not reported
  Diarrhea of Grade 3: 4 patients
  Patients reporting at least one TEAE of any grade: 100%
  Patients who died on treatment due to AE (respiratory failure): 4.0%
  Patients who discontinued treatment due to AEs: 16%
  Patients with TEAE of Grade 4 in severity: 16.0%
  Thrombocytopenia TEAE of Grade ≥ 3: 24%
All treated patients (n = 25), all Grade 3
  Neutropenia TEAE of Grade ≥ 3: 32%
In total (n = 25)
  Patients reporting serious adverse events (SAEs): 24.0%
Of the 20 patients experiencing diarrhea
  Patients with 3 or more episodes of diarrhea: 7 patients
